Test results: ChEMBL document CHEMBL1147771, “Synthesis and antibacterial activity of 9-substituted minocycline derivatives” (2006)
≈ marks a conversion by molar mass, not a printed value.

Experiments:
Type in all cases: functional
Staphylococcus aureus [1] = assay: Antibacterial activity against Staphylococcus aureus Smith
How it was run: (§1)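 MICs determined by agar dilution.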

Escherichia coli [2] = assay: Antibacterial activity against Minocycline sensitive Escherichia coli 90-5
How it was run: (§2)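 Antibacterial activity determined by agar dilution.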

Staphylococcus aureus [3] = assay: Antibacterial activity against Staphylococcus aureus UBMS 88-7 carrying the tetK-resistant determinant; how it was run: as §2
Staphylococcus aureus [4] = assay: Antibacterial activity against Staphylococcus aureus UBMS 90-3; how it was run: as §1
Staphylococcus aureus [5] = assay: Antibacterial activity against Staphylococcus aureus UBMS 90-1 carrying tetM-resistant determinant; how it was run: as §2
Enterococcus faecalis = assay: Antibacterial activity against Enterococcus faecalis ATCC 29212; how it was run: as §1
Escherichia coli [6] = assay: Antibacterial activity against Escherichia coli UBMS 90-4 carrying tetM-resistant determinant; how it was run: as §2
Escherichia coli [7] = assay: Antibacterial activity against Escherichia coli UBMS 88-1 carrying tetB-resistant determinant; how it was run: as §2
Staphylococcus aureus [8] = assay: Antibacterial activity against Staphylococcus aureus UBMS 90-2 carrying tetM-resistant determinant; how it was run: as §2
Escherichia coli [9] = assay: Antibacterial activity against Minocylcine sensitive Escherichia coli 89-2; how it was run: as §1
Escherichia coli [10] = assay: Antibacterial activity against Minocycline sensitive Escherichia coli 88-2; how it was run: as §1
Escherichia coli [11] = assay: Antibacterial activity against Escherichia coli UBMS 89-1 carrying tetM-resistant determinant; how it was run: as §2

Question: Which results are given for `CN(C)CC(=O)Nc1cc(N(C)C)c2c(c1O)C(=O)C1=C(O)[C@]3(O)C(O)=C(C(N)=O)C(=O)[C@@H](N(C)C)C3CC1C2` (stereo not given in full)?
Answer: MIC (Staphylococcus aureus [1]): 0.06 µg/mL (≈ 0.108 µM); MIC (Escherichia coli [2]): 0.12 µg/mL (≈ 0.215 µM); MIC (Staphylococcus aureus [3]): 0.5 µg/mL (≈ 0.897 µM); MIC (Staphylococcus aureus [4]): 0.06 µg/mL (≈ 0.108 µM); MIC (Staphylococcus aureus [5]): 0.12 µg/mL (≈ 0.215 µM); MIC (Enterococcus faecalis): 0.06 µg/mL (≈ 0.108 µM); MIC (Escherichia coli [6]): 0.25 µg/mL (≈ 0.448 µM); MIC (Escherichia coli [7]): 0.25 µg/mL (≈ 0.448 µM)

Question: How did the MIC (Staphylococcus aureus [1]) turn out when `CN(C)c1cc(NC(=O)CNC2CCCC2)c(O)c2c1CC1CC3[C@H](N(C)C)C(=O)C(C(N)=O)=C(O)[C@@]3(O)C(=O)C1=C2O` (stereo not given in full) was run?
Answer: Its MIC is 0.25 µg/mL (≈ 0.418 µM).

Question: What about the MIC (Escherichia coli [2]) of the same molecule?
Answer: The MIC was 0.25 µg/mL (≈ 0.418 µM).

Question: And the MIC (Staphylococcus aureus [3])?
Answer: Its MIC is 2 µg/mL (≈ 3.35 µM).

Question: And the MIC (Staphylococcus aureus [4])?
Answer: The MIC was 0.12 µg/mL (≈ 0.201 µM).

Question: What about the MIC (Staphylococcus aureus [5]) of the same molecule?
Answer: Its MIC is 0.25 µg/mL (≈ 0.418 µM).

Question: What about the MIC (Enterococcus faecalis) of the same molecule?
Answer: Its MIC is 0.12 µg/mL (≈ 0.201 µM).

Question: And the MIC (Escherichia coli [6])?
Answer: The MIC was 0.25 µg/mL (≈ 0.418 µM).

Question: What about the MIC (Escherichia coli [7]) of the same molecule?
Answer: Its MIC is 0.25 µg/mL (≈ 0.418 µM).

Question: With `CN(C)c1cc(NS(=O)(=O)c2cccs2)c(O)c2c1CC1CC3[C@H](N(C)C)C(=O)C(C(N)=O)=C(O)[C@@]3(O)C(=O)C1=C2O` (stereo not given in full) as the molecule, how does the MIC (Staphylococcus aureus [1]) read?
Answer: Its MIC is 0.03 µg/mL (≈ 0.0485 µM).

Question: And the MIC (Staphylococcus aureus [3])?
Answer: The MIC was 2 µg/mL (≈ 3.23 µM).

Question: What about the MIC (Staphylococcus aureus [8]) of the same molecule?
Answer: Its MIC is 0.25 µg/mL (≈ 0.404 µM).

Question: What about the MIC (Staphylococcus aureus [4]) of the same molecule?
Answer: The MIC was 0.25 µg/mL (≈ 0.404 µM).

Question: What about the MIC (Escherichia coli [9]) of the same molecule?
Answer: The MIC was 16 µg/mL (≈ 25.9 µM).

Question: And the MIC (Staphylococcus aureus [5])?
Answer: The MIC was 1 µg/mL (≈ 1.62 µM).

Question: And the MIC (Enterococcus faecalis)?
Answer: The MIC was 0.25 µg/mL (≈ 0.404 µM).

Question: And the MIC (Escherichia coli [7])?
Answer: The MIC was 32 µg/mL (≈ 51.7 µM).

Question: What about the MIC (Escherichia coli [10]) of the same molecule?
Answer: The MIC was 8 µg/mL (≈ 12.9 µM).

Question: For `CC(=O)Nc1nc(C)c(S(=O)(=O)Nc2cc(N(C)C)c3c(c2O)C(O)=C2C(=O)[C@]4(O)C(O)=C(C(N)=O)C(=O)[C@@H](N(C)C)C4CC2C3)s1` (stereo not given in full), which MIC (Staphylococcus aureus [1]) is on record?
Answer: Its MIC is 2 µg/mL (≈ 2.9 µM).

Question: And the MIC (Staphylococcus aureus [3])?
Answer: Its MIC is 32 µg/mL (≈ 46.3 µM).

Question: And the MIC (Staphylococcus aureus [8])?
Answer: Its MIC is 4 µg/mL (≈ 5.79 µM).

Question: What about the MIC (Staphylococcus aureus [4]) of the same molecule?
Answer: The MIC was 2 µg/mL (≈ 2.9 µM).

Question: What about the MIC (Escherichia coli [11]) of the same molecule?
Answer: The MIC was 32 µg/mL (≈ 46.3 µM).

Question: What about the MIC (Escherichia coli [9]) of the same molecule?
Answer: Its MIC is over 32 µg/mL.

Question: What about the MIC (Staphylococcus aureus [5]) of the same molecule?
Answer: The MIC was 32 µg/mL (≈ 46.3 µM).

Question: And the MIC (Enterococcus faecalis)?
Answer: The MIC was 1 µg/mL (≈ 1.45 µM).

Question: What about the MIC (Escherichia coli [7]) of the same molecule?
Answer: The MIC was over 32 µg/mL.

Question: And the MIC (Escherichia coli [10])?
Answer: Its MIC is over 32 µg/mL.

Question: How did the MIC (Staphylococcus aureus [1]) turn out when `CN(C)c1cc(NC(=O)c2ccccc2F)c(O)c2c1CC1CC3[C@H](N(C)C)C(=O)C(C(N)=O)=C(O)[C@@]3(O)C(=O)C1=C2O` (stereo not given in full) was run?
Answer: The MIC was 1 µg/mL (≈ 1.68 µM).

Question: What about the MIC (Staphylococcus aureus [3]) of the same molecule?
Answer: The MIC was 8 µg/mL (≈ 13.5 µM).

Question: What about the MIC (Staphylococcus aureus [8]) of the same molecule?
Answer: Its MIC is 2 µg/mL (≈ 3.36 µM).

Question: And the MIC (Staphylococcus aureus [4])?
Answer: The MIC was 1 µg/mL (≈ 1.68 µM).

Question: And the MIC (Escherichia coli [9])?
Answer: The MIC was over 32 µg/mL.

Question: What about the MIC (Staphylococcus aureus [5]) of the same molecule?
Answer: Its MIC is 4 µg/mL (≈ 6.73 µM).

Question: What about the MIC (Enterococcus faecalis) of the same molecule?
Answer: Its MIC is 4 µg/mL (≈ 6.73 µM).

Question: And the MIC (Escherichia coli [7])?
Answer: Its MIC is over 32 µg/mL.

Question: And the MIC (Escherichia coli [10])?
Answer: Its MIC is over 32 µg/mL.

Question: How did the MIC (Staphylococcus aureus [1]) turn out when `CN(C)c1cc(NS(=O)(=O)c2ccc(Cl)cc2)c(O)c2c1CC1CC3[C@H](N(C)C)C(=O)C(C(N)=O)=C(O)[C@@]3(O)C(=O)C1=C2O` (stereo not given in full) was run?
Answer: The MIC was 0.12 µg/mL (≈ 0.185 µM).

Question: And the MIC (Staphylococcus aureus [3])?
Answer: Its MIC is 1 µg/mL (≈ 1.55 µM).

Question: And the MIC (Staphylococcus aureus [8])?
Answer: The MIC was 0.12 µg/mL (≈ 0.185 µM).

Question: And the MIC (Staphylococcus aureus [4])?
Answer: Its MIC is 0.12 µg/mL (≈ 0.185 µM).

Question: What about the MIC (Escherichia coli [9]) of the same molecule?
Answer: Its MIC is over 32 µg/mL.

Question: What about the MIC (Staphylococcus aureus [5]) of the same molecule?
Answer: The MIC was 0.25 µg/mL (≈ 0.386 µM).

Question: And the MIC (Enterococcus faecalis)?
Answer: Its MIC is 0.06 µg/mL (≈ 0.0927 µM).

Question: What about the MIC (Escherichia coli [7]) of the same molecule?
Answer: The MIC was over 32 µg/mL.

Question: What about the MIC (Escherichia coli [10]) of the same molecule?
Answer: The MIC was over 32 µg/mL.

Question: For `CN(C)c1cc(NC(=O)CCC2CCCC2)c(O)c2c1CC1CC3[C@H](N(C)C)C(=O)C(C(N)=O)=C(O)[C@@]3(O)C(=O)C1=C2O` (stereo not given in full), which MIC (Staphylococcus aureus [1]) is on record?
Answer: Its MIC is 4 µg/mL (≈ 6.7 µM).

Question: What about the MIC (Escherichia coli [2]) of the same molecule?
Answer: Its MIC is over 128 µg/mL.

Question: What about the MIC (Staphylococcus aureus [3]) of the same molecule?
Answer: The MIC was 8 µg/mL (≈ 13.4 µM).

Question: What about the MIC (Staphylococcus aureus [8]) of the same molecule?
Answer: Its MIC is 8 µg/mL (≈ 13.4 µM).

Question: And the MIC (Staphylococcus aureus [4])?
Answer: Its MIC is 4 µg/mL (≈ 6.7 µM).

Question: And the MIC (Staphylococcus aureus [5])?
Answer: Its MIC is 8 µg/mL (≈ 13.4 µM).

Question: What about the MIC (Enterococcus faecalis) of the same molecule?
Answer: Its MIC is 8 µg/mL (≈ 13.4 µM).

Question: What about the MIC (Escherichia coli [6]) of the same molecule?
Answer: The MIC was over 128 µg/mL.

Question: What about the MIC (Escherichia coli [7]) of the same molecule?
Answer: Its MIC is over 128 µg/mL.

Question: For `CN(C)c1ccc(O)c2c1C[C@H]1C[C@H]3[C@H](N(C)C)C(O)=C(C(N)=O)C(=O)[C@@]3(O)C(O)=C1C2=O` [MINOCYCLINE], which MIC (Staphylococcus aureus [1]) is on record?
Answer: The MIC was 0.06 µg/mL (≈ 0.131 µM).

Question: And the MIC (Staphylococcus aureus [3])?
Answer: The MIC was 0.25 µg/mL (≈ 0.546 µM).

Question: What about the MIC (Staphylococcus aureus [8]) of the same molecule?
Answer: Its MIC is 2 µg/mL (≈ 4.37 µM).

Question: And the MIC (Staphylococcus aureus [4])?
Answer: Its MIC is 0.03 µg/mL (≈ 0.0656 µM).

Question: What about the MIC (Escherichia coli [11]) of the same molecule?
Answer: The MIC was over 32 µg/mL.

Question: And the MIC (Escherichia coli [9])?
Answer: Its MIC is 2 µg/mL (≈ 4.37 µM).

Question: What about the MIC (Staphylococcus aureus [5]) of the same molecule?
Answer: Its MIC is 8 µg/mL (≈ 17.5 µM).

Question: What about the MIC (Enterococcus faecalis) of the same molecule?
Answer: The MIC was 2 µg/mL (≈ 4.37 µM).

Question: What about the MIC (Escherichia coli [7]) of the same molecule?
Answer: The MIC was 16 µg/mL (≈ 35 µM).

Question: What about the MIC (Escherichia coli [10]) of the same molecule?
Answer: Its MIC is 0.25 µg/mL (≈ 0.546 µM).

Question: Which results are given for `CN(C)c1cc(NC(=O)CNC(C)(C)C)c(O)c2c1C[C@H]1C[C@H]3[C@H](N(C)C)C(O)=C(C(N)=O)C(=O)[C@@]3(O)C(O)=C1C2=O` [TIGECYCLINE]?
Answer: MIC (Staphylococcus aureus [1]): 0.25 µg/mL (≈ 0.427 µM); MIC (Escherichia coli [2]): 0.25 µg/mL (≈ 0.427 µM); MIC (Staphylococcus aureus [3]): 0.5 µg/mL (≈ 0.854 µM); MIC (Staphylococcus aureus [4]): 0.25 µg/mL (≈ 0.427 µM); MIC (Staphylococcus aureus [5]): 0.12 µg/mL (≈ 0.205 µM); MIC (Enterococcus faecalis): 0.12 µg/mL (≈ 0.205 µM); MIC (Escherichia coli [6]): 0.12 µg/mL (≈ 0.205 µM); MIC (Escherichia coli [7]): 0.5 µg/mL (≈ 0.854 µM)
